The test system of data set [1] is Trypanosoma brucei brucei. Nature of the data set: Antimicrobial activity against bloodstream form of Trypanosoma brucei brucei 427 at 10 uM after 48 hrs by alamar blue assay. The settings on record: Trypanosoma brucei, 427, 48 h. In kind it is functional. For orientation: Alamar Blue is a resazurin reagent that responds to reducing activity.
The subject of data set [2] is Trypanosoma brucei brucei. As to the kind of experiment: Antimicrobial activity against bloodstream form of Trypanosoma brucei brucei 427 after 48 hrs by alamar blue assay. The settings on record: Trypanosoma brucei, 427, 48 h. In kind it is functional, organism-based.
Data set [3] can be described thus: Selectivity index, ratio of IC50 for HEK293 cells to IC50 for Trypanosoma brucei brucei 427. The settings on record: human, read-out: Ratio IC50. Format: toxicity, cell-based.
Data set [4] can be described thus: Partition coefficient, log D of the compound at pH 7.4 by HPLC method. In kind it is physicochemical. The conditions noted are these: octanol/water. The gist of the method: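 Distribution coefficient at pH 7.4 was measured chromatographically.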
The nature of data set [5]: Kinetic solubility of the compound at 10 mg/ml at pH 2 by nephelometry. Format: physicochemical. The conditions noted are these: buffer, read-out: Kinetic_solubility. The essentials:
(§1)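 Kinetic solubility was read by nephelometry at pH 2 and pH 6.5 and reported as μg/mL ranges.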

A short description of data set [6]: Kinetic solubility of the compound at 10 mg/ml at pH 6.5 by nephelometry. The conditions noted are these: buffer, read-out: Kinetic_solubility. In kind it is physicochemical. The essentials: as §1
A short description of data set [7]: Plasma protein binding in human […] by chromatographic method. In kind it is ADME, cell-free. The settings on record: read-out: PPB (converted). The essentials: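 Human plasma protein binding was estimated by a chromatographic method.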
Another data set has as its system Liver microsome. As to the kind of experiment: Intrinsic clearance in human liver microsomes at 1 uM after 60 mins by LC-MS analysis. Format: ADME. The settings on record: 1 h. The essentials:
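In vitro intrinsic clearance was measured in human liver microsomes and expressed per mg protein. A hepatic extraction ratio (E_H) was predicted from the in vitro data.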
(In general: Microsomes from liver hold many membrane-bound enzymes, among them those of drug oxidation.)

Another data set deals with Plasmodium falciparum. Nature of the data set: Antimicrobial activity against erythrocytic stage of Plasmodium falciparum NF54 infected in human washed RBC assessed as [3H]-hypoxanthine incorporation incubated for 48 hrs prior to [3H]-hypoxanthine addition measured after 24 hrs by liquid scintillation counting analysis. In kind it is functional, organism-based.

≈ marks a conversion by molar mass, not a printed value.

A word on the inhibition: it is how much of the control response was suppressed. A lower inhibition goes with a weak effect. `Cc1cc(NC(=O)c2ccccc2C)no1` showed an inhibition at 10 µM in data set [1] of under 10%.
Same read-out and setting: under `Cc1cccc(F)c1C(=O)Nc1ccccn1` stands 45%.
The same measure, in the same setting: under `CCC/C=C/c1ccc(NC(=O)c2ccccc2C)nc1` stands 19%.
One may read the IC50 as the point on the concentration scale where inhibition reaches its midpoint. Low readings indicate inhibition by little substance, high ones a need for much substance. In turn, `Cc1ccccc1C(=O)Nc1cc(C#CCC(C)C)ccn1` displayed an IC50 in [2] of 1.1 µM. For the same molecule, the selectivity ratio in [3] was over 53.
In turn, `COc1cccc(NC(=O)c2ccccc2C)n1` yielded an inhibition at 10 µM in data set [1] of under 10%.
In data set [1], `Cc1ccccc1C(=O)Nc1ncccc1C` gave an inhibition at 10 µM of 34%.
The same measure, in the same setting: then `Cc1ccccc1C(=O)Nc1cccc(C#Cc2ccccc2)n1`, with under 10%; and `Cc1ccncc1C(=O)Nc1ccccn1`, with under 10%.
The same measure, in the same setting: then `Cc1ccccc1C(=O)Nc1cccc(-c2ccccc2)n1`, with 33%.
`CCC/C=C/c1cccc(NC(=O)c2ccccc2C)n1`: the IC50 in data set [2] is 6 µM. In addition, the selectivity ratio in data set [3] was over 3.
The molecule `Cc1ccccc1C(=O)Nc1cc[nH]n1` displayed an inhibition at 10 µM in data set [1] of under 10%.
Still for that read-out and setting: then `Cc1cccc(C)c1C(=O)Nc1ccccn1`, with under 10%; and `Cc1ccc(C)c(C(=O)Nc2ccccn2)c1`, with 22%; and `Cc1ccc(Br)cc1C(=O)Nc1ccccn1`, with under 10%.
In data set [1], `Cc1ccccc1C(=O)Nc1ccc(Br)cn1` yielded an inhibition at 10 µM of under 10%.
Same read-out and setting: then `Cc1ccccc1C(=O)Nc1ncns1`, with under 10%; and `Cc1ccccc1C(=O)Nc1cnccn1`, with 35%.
As for `Cc1cc(Cl)ccc1C(=O)Nc1ccccn1`, the IC50 in data set [2] came out at 1.1 µM. Besides, the selectivity ratio in [3] amounted to 76.
For `Cc1c(C(=O)Nc2cc(Cl)ccn2)ccc(F)c1F` the same measures were 0.53 µM and 160.
In data set [1], `Cc1cccc(NC(=O)c2ccccc2C)n1` registered an inhibition at 10 µM of under 10%.
`O=C(Nc1ccc2ccccc2n1)c1ccccc1-c1ccccc1` registered an inhibition at 10 µM in data set [1] of 53%.
The same measure, in the same setting: then `COc1ccc(C)c(C(=O)Nc2ccccn2)c1`, with under 10%; and `Cc1ccccc1C(=O)Nc1ccccc1`, with under 10%; and `O=C(Nc1ccccn1)c1ccccc1C(F)(F)F`, with under 10%.
`Cc1cccc(C(=O)Nc2ccccn2)c1C` came in with an IC50 in data set [2] of 3.5 µM. In addition, the selectivity ratio in data set [3] turned out to be 24.
`Cc1ccccc1C(=O)Nc1ncccc1F` came in with an inhibition at 10 µM in data set [1] of under 10%.
For `Cc1ccccc1C(=O)Nc1cccc(N)n1`, 4.6 µM corresponded to half-maximal inhibition in data set [2] (IC50). Further, the selectivity ratio in data set [3] is over 19.
Usually logD stands for lipophilicity at a set pH, counting ionised and neutral species. The low end stands for a more hydrophilic compound, the high end for a more lipophilic compound. On to `COc1ccc(NC(=O)c2ccccc2C)nc1`, for which the logD in data set [4] is 2.5. The solubility kinetic is over 100 µg/mL in data set [5] and 12.5 µg/mL (≈ 51.6 µM) in data set [6]. In addition, in data set [7], the fraction unbound is 0.399. For the same molecule, the CLint with Liver microsome worked out at 23 µL/min/mg. Besides, the IC50 in data set [2] was found to be 3.8 µM. In addition, the selectivity ratio in data set [3] was over 22.
`Cc1c(F)cccc1C(=O)Nc1cc(F)ccn1` displayed an IC50 in data set [2] of 0.1 µM. The selectivity ratio in data set [3] turned out to be 851.
In data set [1], `Cc1cc(-c2ccccc2)ccc1C(=O)Nc1ccccn1` came in with an inhibition at 10 µM of under 10%.
On the same count and under the same terms, under `Cc1ccccc1C(=O)Nc1ccsc1` stands under 10%; under `Cc1ccccc1NC(=O)c1ccccn1`, under 10%.
Take `CCCCCN(C(=O)c1ccccc1C)c1ccccn1`: in data set [1], the inhibition at 10 µM turned out to be 17%.
The same measure, in the same setting: then `Cc1ccccc1C(=O)N(C)c1ccccn1`, with 18%.
As to `O=C(Nc1ccccn1)c1cccc(F)c1`, half-maximal inhibition in [2] (IC50) required 7.33 µM. Further, in data set [3], the selectivity ratio stood at 11.
On to `Cc1ccccc1C(=O)Nc1cccc(C#CCC(C)C)n1`, for which, in [1], the inhibition at 10 µM is under 10%.
The same measure, in the same setting: under `O=C(Nc1ccccn1)c1ccccc1F` stands 35%.
The same measure, in the same setting: under `Cc1ccccc1C(=O)Nc1ncco1` stands under 10%.
In turn, `Cc1c(Cl)cccc1C(=O)Nc1ccccn1` had an IC50 in [2] of 0.63 µM. The selectivity ratio in data set [3] is 132.
The molecule `Cc1ccccc1C(=O)Nc1cccc(F)n1` had a pH-dependent lipophilicity (logD) in data set [4] of 3. Moreover, the solubility kinetic in data set [5] and in data set [6] was over 100 µg/mL in each case. For the same molecule, the fraction unbound in [7] was 0.33. In the data set on Liver microsome, this molecule came in with a CLint of 191 µL/min/mg. The molecule further showed an inhibition at 10 µM in [1] of under 10%.
With `COc1cccc(C(=O)Nc2ccccn2)c1C`, testing at 10 µM in data set [1] gave an inhibition of 10%.
`Cc1ccccc1C(=O)Nc1cccc(Br)n1` showed an inhibition at 10 µM in data set [1] of under 10%.
For orientation: EC50 means the concentration that produces a half-maximal response. As for `CCN(CC)CCCC(C)Nc1ccnc2cc(Cl)ccc12` (stereo unspecified) [CHLOROQUINE], in the data set with Plasmodium falciparum, the EC50 worked out at 0.11 µg/mL (≈ 0.344 µM).
In [2], `CCc1ccccc1C(=O)Nc1ccccn1` showed an IC50 of 2.74 µM. Further, in [3], the selectivity ratio was 30.
As to `CCC/C=C/c1ccc(C(=O)Nc2ccccn2)c(C)c1`, the inhibition at 10 µM in data set [1] was found to be 24%.
Consider `Cc1c(Br)cccc1C(=O)Nc1ccccn1`, for which the IC50 in data set [2] is 5.7 µM. For the same molecule, in data set [3], the selectivity ratio worked out at 15.
Consider `Cc1ccnc(NC(=O)c2cccc(F)c2C)c1`, for which the logD in data set [4] came to 3.5. In addition, the solubility kinetic in data set [5] is over 100 µg/mL; in data set [6], 25 µg/mL (≈ 102 µM). Besides, in [7], the fraction unbound is 0.276. The same molecule had a CLint in the data set on Liver microsome of 237 µL/min/mg. Moreover, in [2], it took 0.83 µM to reach half-maximal inhibition (IC50). Moreover, the selectivity ratio in data set [3] was 100.
Turning to `Cc1ccccc1C(=O)Nc1cc(C#N)ccn1`, the logD in [4] is 2.8. Moreover, the solubility kinetic in data set [5] turned out to be 50 µg/mL (≈ 211 µM); in data set [6], 25 µg/mL (≈ 105 µM). Also, the fraction unbound in [7] is 0.359. In the data set on Liver microsome, this molecule displayed a CLint of 82 µL/min/mg. This molecule registered an IC50 in [2] of 2.3 µM.
In [1], `O=C(Nc1ccccn1)c1ccccc1I` gave an inhibition at 10 µM of 38%.
The molecule `Cc1ccccc1C(=O)Nc1ccon1` returned an inhibition at 10 µM in [1] of under 10%.
`Cc1ccccc1C(=O)Nc1cccnn1` registered an inhibition at 10 µM in data set [1] of under 10%.
Same read-out and setting: under `Cc1ccccc1C(=O)Nc1nc[nH]n1` stands under 10%.
On the same count and under the same terms, then `Cc1ccccc1C(=O)Nc1ccc(Cl)cn1`, with under 10%; and `Cc1cccnc1C(=O)Nc1ccccn1`, with 12%.
With `O=C(Nc1ccccn1)c1ccccc1Cl`, the inhibition at 10 µM in [1] was 44%.
On the same count and under the same terms, then `Cc1ccccc1C(=O)Nc1ccc(-c2ccccc2)cn1`, with 11%; and `Cc1ccc(NC(=O)c2cc(S(=O)(=O)NC(C)(C)C)ccc2C)nc1`, with 12%.
Still for that read-out and setting: then `Cc1ccc(F)cc1C(=O)Nc1ccccn1`, with under 10%; and `O=C(Nc1ccccn1)c1ccccc1OC(F)(F)F`, with 13%.
The same measure, in the same setting: then `O=C(Nc1ccccn1)c1ccccc1-c1ccccc1`, with under 10%; and `Cc1ccccc1C(=O)Nc1nncs1`, with under 10%; and `Cc1ncccc1C(=O)Nc1ccccn1`, with 21%.
As for `Cc1ccccc1C(=O)Nc1cccc(Cl)n1`, the inhibition at 10 µM in [1] was under 10%.
On the same count and under the same terms, under `COc1cccnc1NC(=O)c1ccccc1C` stands under 10%.
In [1], `Cc1ccccc1C(=O)Nc1ccc(C#CCC(C)C)cn1` yielded an inhibition at 10 µM of 12%.
The same measure, in the same setting: then `Cc1ccccc1C(=O)Nc1cccc(O)n1`, with under 10%; and `Cc1ccccc1C(=O)Nc1ccccc1C#N`, with under 10%.
`Cc1ccccc1C(=O)Nc1cc(F)ccn1` had a half-inhibitory concentration (IC50) in data set [2] of 0.51 µM. In data set [3], the selectivity ratio came to 168.
The molecule `Cc1ccccc1C(=O)Nc1ncccn1` registered a logD in data set [4] of 3.9. Further, the solubility kinetic in data set [5] and in data set [6] was 6.3 µg/mL (≈ 29.5 µM) throughout. Further, the fraction unbound in [7] is 0.024. The same molecule displayed an inhibition at 10 µM in [1] of under 10%.
`Cc1cc(F)ccc1C(=O)Nc1ccccn1` displayed an IC50 in [2] of 1.9 µM. Moreover, in data set [3], the selectivity ratio was determined as 44.
In [1], `Cc1ccccc1C(=O)Nc1cccc(OCC(C)C)n1` returned an inhibition at 10 µM of under 10%.
With `COc1ccc(NC(=O)c2ccc(F)cc2C)nc1`, the IC50 in data set [2] stood at 2.6 µM. In addition, in data set [3], the selectivity ratio amounted to 32.
`COc1ccc(C(=O)Nc2ccccn2)c(C)c1` registered an inhibition at 10 µM in [1] of under 10%.
The same measure, in the same setting: then `CCCCN(C(=O)c1ccccc1C)c1ccccn1`, with 11%; and `Cc1ccccc1C(=O)Nc1ccc(Br)c(C)n1`, with under 10%.
In the case of `O=C(Nc1ccccn1)c1ccccc1`, in data set [2], half-maximal inhibition (IC50) required 9.07 µM. The selectivity ratio in [3] worked out at 9.2.
`Cc1ccccc1C(=O)Nc1ccc(C#N)cn1`: the logD in [4] was 3.9. In addition, the solubility kinetic in [5] and in [6] was 6.3 µg/mL (≈ 26.6 µM) in each case. Also, the fraction unbound in [7] is 0.025. For the same molecule, in [1], the inhibition at 10 µM is under 10%.
In data set [1], `Cc1ccccc1C(=O)Nc1ccncn1` gave an inhibition at 10 µM of under 10%.
On to `COc1ccc(NC(=O)c2cccc(F)c2C)nc1`, for which the IC50 in [2] amounted to 2.3 µM. In addition, the selectivity ratio in data set [3] was 4.
For `Cc1ccccc1C(=O)Nc1cc(Br)ccn1` the same measures were 1.8 µM and over 41.
Turning to `Cc1ccccc1C(=O)Nc1cccc(C#N)n1`, the inhibition at 10 µM in [1] came to 11%.
Regarding `Cc1ccc(NC(=O)c2ccccc2C)nc1`, the inhibition at 10 µM in data set [1] is under 10%.
The molecule `Cc1c(C(=O)Nc2cc(F)ccn2)ccc(F)c1F` returned an IC50 in [2] of 0.19 µM. Also, the selectivity ratio in data set [3] turned out to be 450.

(Values after ChEMBL document CHEMBL3352586, “Pyridyl benzamides as a novel class of potent inhibitors for the kinetoplastid Trypanosoma brucei” (J Med Chem, 2014).)
